Laboratory results published in ChEMBL document CHEMBL2311375, “Synthesis and characterization of a small analogue of the anticancer natural product leinamycin” (Bioorg Med Chem, 2013).
Activity calls are given as the source filed them. The calls are words filed in the database; no cut-off is given here.

Assays:
[1] = Induction of oxidative supercoiled double-stranded plasmid DNA strand (unknown origin) cleavage at 250 uM after 3 to 15 hrs using ethidium bromide staining by agarose gel electrophoresis in presence of 375 uM 2-mercaptoethanol and catalase
How it was run: (§1)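 Supercoiled plasmid DNA (30 μM bp) incubated 3–15 h at 37 °C in sodium phosphate buffer (50 mM, pH 7) with 10% v/v acetonitrile. Final concentrations: compound 250 μM, 2-mercaptoethanol 375 μM where added. Catalase (100 μg/mL) added before compound where used. Forms I and II resolved on 0.9% agarose gel (80 V, 3 h, 1x TAE), stained with ethidium bromide, visualized by UV and quantified by image analysis. Breaks per plasmid S = −ln f1, f1 = fraction form I.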

[2] = Induction of supercoiled double-stranded plasmid DNA strand (unknown origin) cleavage at 250 uM after 3 to 15 hrs using ethidium bromide staining by agarose gel electrophoresis; how it was run: as §1
[3] = Induction of oxidative supercoiled double-stranded plasmid DNA strand (unknown origin) cleavage at 250 uM after 3 to 15 hrs using ethidium bromide staining by agarose gel electrophoresis in presence of 375 uM 2-mercaptoethanol; how it was run: as §1

Compound	Activity [1]	Activity [2]	Activity [3]
CC(C)=CCCC1(C)CC(=O)S[S+]1[O-] (configuration not stated)	inactive	inactive	Active
O=c1s[s+]([O-])c2ccccc12 (configuration not stated)	inactive	inactive	Active
CC(C)=CCCC1(C)CC(=O)S[S+]1[O-] (mixture of isomers)	inactive	inactive	Active
CC(C)=CCCC1(C)CC(=O)S[S+]1[O-] (single isomer, unassigned)	inactive	inactive	Active
